From ChEMBL document CHEMBL1141414, “Inhibitors of bacterial cystathionine beta-lyase: leads for new antimicrobial agents and probes of enzyme structure and function” (J Med Chem, 2007)
Values after ≈ are worked out from the molar mass of the structure shown.

Legend:
[1] = molecular target: T1, Cystathionine beta-lyase MetC (Escherichia coli K-12, UniProt P06721); test: Inhibition of Escherichia coli CBL
T1 sequence (P06721 whole entry): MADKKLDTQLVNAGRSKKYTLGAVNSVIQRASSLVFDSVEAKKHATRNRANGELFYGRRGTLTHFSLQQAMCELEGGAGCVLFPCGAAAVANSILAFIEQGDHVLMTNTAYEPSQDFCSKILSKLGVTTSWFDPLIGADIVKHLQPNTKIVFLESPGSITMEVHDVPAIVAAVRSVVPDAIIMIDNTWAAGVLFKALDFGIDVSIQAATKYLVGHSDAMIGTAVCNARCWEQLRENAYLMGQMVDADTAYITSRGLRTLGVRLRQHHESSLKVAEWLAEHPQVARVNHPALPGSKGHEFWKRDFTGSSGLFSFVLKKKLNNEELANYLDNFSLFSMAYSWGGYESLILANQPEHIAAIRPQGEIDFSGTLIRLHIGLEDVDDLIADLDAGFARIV
Summary of the method: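 Purified E. coli CBL (24 nM) in 50 mM TAPS pH 8.5 with 1 mM DTNB, preincubated 10 min at room temperature with inhibitor in DMSO (5% final). Reaction started with 100 µM cystathionine; homocysteine formation followed at 412 nm for 4 min, rate taken from 30-200 s slope. IC50 fitted as a four-parameter logistic from 12 concentrations, triplicate.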

[2] = tested on: Candida albicans; test: Antifungal activity against Candida albicans ATCC 90028; format: functional
[3] = tested on: Escherichia coli; test: Antibacterial activity against Escherichia coli ATCC 25922 in presence of methionine; format: functional
[4] = tested on: Escherichia coli; test: Antibacterial activity against Escherichia coli ATCC 25922 in absence of methionine; format: functional

SMILES	IC50 [1]	MIC [2]	MIC [3]	MIC [4]
Cc1ccc2nc(-c3ccc(NC(=O)c4ccc(Cl)cc4)cc3)sc2c1	200 µM	> 128 µg/mL	> 128 µg/mL	> 128 µg/mL
COc1cccc(OC)c1C(=O)NCC(=O)NN	60 µM	> 128 µg/mL	> 128 µg/mL	> 128 µg/mL
NNC(=O)CNC(=O)c1cc2ccccc2cc1N	560 µM	> 128 µg/mL	> 128 µg/mL	> 128 µg/mL
NNC(=O)CNC(=O)c1ccc([N+](=O)[O-])cc1	25 µM	> 128 µg/mL	64 µg/mL	32 µg/mL (≈ 134 µM)
NNC(=O)CNC(=O)Cc1cccc2ccccc12	500 µM			
CC(=O)NCc1ccc(S(=O)(=O)NN)cc1	34 µM	> 128 µg/mL	64 µg/mL	64 µg/mL (≈ 263 µM)
NNC(=O)CNC(=O)c1ccc(C(F)(F)F)cc1	15 µM	> 128 µg/mL	128 µg/mL	128 µg/mL (≈ 490 µM)
NNC(=O)CNC(=O)c1cccc(C(F)(F)F)c1	37 µM	> 128 µg/mL	> 128 µg/mL	> 128 µg/mL
NNC(=O)CNC(=O)c1cc(N)cc(N)c1	82 µM	> 128 µg/mL	128 µg/mL	128 µg/mL (≈ 573 µM)
Cc1ccc2nc(-c3ccc(NC(=O)Nc4ccc(Cl)cc4)cc3)sc2c1	16 µM	> 128 µg/mL	> 128 µg/mL	> 128 µg/mL

The next compounds have a lower IC50 [1] than those just listed; values first:

IC50 [1]	MIC [2]	MIC [3]	MIC [4]	SMILES
2.2 µM	128 µg/mL (≈ 687 µM)	64 µg/mL	32 µg/mL (≈ 172 µM)	Cc1ccc(S(=O)(=O)NN)cc1
6 µM				NNS(=O)(=O)c1cccc2c(N)cccc12
6.9 µM				NNS(=O)(=O)c1ccc(Cl)s1
5.9 µM	> 128 µg/mL	128 µg/mL	128 µg/mL (≈ 452 µM)	NNC(=O)CNC(=O)c1cc([N+](=O)[O-])cc([N+](=O)[O-])c1
9 µM				N#CC(C#N)=C1c2cc(S(=O)(=O)Oc3ccccc3)cc([N+](=O)[O-])c2-c2c1cc(S(=O)(=O)Oc1ccccc1)cc2[N+](=O)[O-]
0.53 µM	> 128 µg/mL	64 µg/mL	64 µg/mL (≈ 128 µM)	O=C(OCc1ccccc1Br)c1cc([N+](=O)[O-])cc2c1-c1ccc([N+](=O)[O-])cc1/C2=N/O
0.079 µM	> 128 µg/mL	> 128 µg/mL	> 128 µg/mL	NNC(=O)CNC(=O)c1ccccc1C(F)(F)F
0.65 µM	> 128 µg/mL	> 128 µg/mL	> 128 µg/mL	COc1c(F)c(F)cc(C(=O)NCC(=O)NN)c1F
1.8 µM				NNS(=O)(=O)c1ccc(Cl)c(Cl)c1
2.7 µM	> 128 µg/mL	> 128 µg/mL	> 128 µg/mL	O=C(CSc1nccc(-c2cccs2)n1)c1cc(-c2ccc(Cl)c(Cl)c2)no1
3.4 µM	> 128 µg/mL	32 µg/mL	32 µg/mL (≈ 125 µM)	NNS(=O)(=O)c1ccc(-c2ccccn2)s1
4.5 µM	128 µg/mL (≈ 537 µM)	16 µg/mL	16 µg/mL (≈ 67.2 µM)	NNC(=O)CNC(=O)c1ccccc1[N+](=O)[O-]
0.28 µM	16 µg/mL (≈ 56.1 µM)	64 µg/mL	32 µg/mL (≈ 112 µM)	Cc1ccccc1NC(=O)C(C(F)(F)F)C(F)(F)F
